The values below come from the RNAGym collection of RNA variant scans (doi:10.1126/science.aae0568).

This sample holds only a part of the variants without activity.

B1: tRNA (parent)
chain: GUUCCGUUGGCGUAAUGGUAACGCGUCUCCCUCCUAAGGAGAAGACUGCGGGUUCGAGUCCCGUACGGAACG

The variants in the data set derive from B1. Description: yeast fitness relative to wild type (ratio to wild type); higher = fitter; tRNA-Arg(CCU), competitive growth, 37 C, YPD. The method in brief: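 Variants of the tRNA-Arg(CCU) gene were chemically synthesised with a 3% per-site mutation rate across 69 sites and placed at the native genomic locus in Saccharomyces cerevisiae. Six parallel replicates of the pooled strains were competed in YPD at 37°C for 24 hours, and gene amplicons from the start and end populations were read by 100-nucleotide paired-end sequencing. Darwinian fitness relative to wild type was derived from changes in genotype frequencies. Genotypes required ≥ 100 starting reads, and estimates < 0.5 were set to 0.5.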
As for C31A A40C G52A C61A, the yeast fitness turned out to be 0.528.
Turning to A14G A36U A37C C49A U53G, the yeast fitness was ≤ 0.5.
In the case of A14U A40C C62A C66U, the yeast fitness came out at 0.603.
Under C46U C66A stands 0.853; under A36G C61G, 0.659; under A14U A15U C34G A42C, 0.537.
Regarding G6C G12C A15U A21C C49U G51C U53C, the yeast fitness was ≤ 0.5.
On to G6A U26A C30G U59C, for which the yeast fitness was ≤ 0.5.
Under C5U U13A G38C U47G C62U stands ≤ 0.5.
G25A C29A C55A: the yeast fitness worked out at 0.625.
A43U G52C: the yeast fitness came out at 0.6.
Next, U26G C31U C55U: 0.564; G25C A45C A70C: 0.677; U26G U47A: 0.811.
With A15G A21G C29G A42G C55A, the yeast fitness was ≤ 0.5.
Next, U16G A45U: 0.969.
In the case of G10C A14C C62U, the yeast fitness was found to be 0.537.
As for G6A C27U C29A, the yeast fitness is ≤ 0.5.
As for U7C A20C, the yeast fitness was determined as 0.844.
In the case of A21G C49U G63A, the yeast fitness is 0.804.
Regarding A21C C27A U28A A45G A69C, the yeast fitness was ≤ 0.5.
In the case of G6C U8C C27U G48A A57G, the yeast fitness was ≤ 0.5.
With U47C G63A, the yeast fitness came out at 0.949.
Take U7C U28A A37G C46U U47C: the yeast fitness was ≤ 0.5.
Under C31U A43G stands 1.06; under A21C A37U A42U C46G U47G, 0.534.
In the case of U8A C30G C46A G63A, the yeast fitness was ≤ 0.5.
Under G10C A37G C49U G52A C55G C66A stands ≤ 0.5; under G41C C49A G67A, ≤ 0.5.
Next, A14U G25A C60G C66G: ≤ 0.5.
For the variant A14G C30A C34A A43C, the yeast fitness is ≤ 0.5.
Next, U26A U35C G68A: 0.631; C11G G18U C22U G39C C49G A57U A69U: ≤ 0.5; U16C U59C G67A: ≤ 0.5.
For U7C G41A A42C G50C G52A A70G, the yeast fitness is ≤ 0.5.
As for U19C C22A C55G C62U, the yeast fitness was ≤ 0.5.
Take G52C C61U: the yeast fitness was 0.66.
Consider U13A A36G, for which the yeast fitness is 1.02.
With A14C G44A C46A G52A C66U, the yeast fitness is ≤ 0.5.
In the case of A21U U26C A45G, the yeast fitness was ≤ 0.5.
Next, U2A U32A A69C: 0.612.
With U2G G9C A20G A42C C46G C49U C66U A69C, the yeast fitness is ≤ 0.5.
For U28A C29G C33U C34G A42U G58A, the yeast fitness is ≤ 0.5.
As to U3G C24U C27G C30A A65U A69U, the yeast fitness was ≤ 0.5.
As to U35A G58A G67C, the yeast fitness is ≤ 0.5.
As to C31G C55G A65C, the yeast fitness is ≤ 0.5.
Next, A36U A40C: 0.54.
In the case of U3C A15C G17C C24A C31U U35C G68A, the yeast fitness was ≤ 0.5.
In the case of U2C A15C C24A G41C G68A, the yeast fitness was ≤ 0.5.
As for U2A C31U, the yeast fitness amounted to 0.921.
Take A15G G17A C29G C31U A65G C66G: the yeast fitness was 0.552.
For the variant C33G A37G C46A C49U, the yeast fitness is ≤ 0.5.
Under C29U A43G C66U stands 0.598; under C29A A40U, 0.684; under A14C C22G U26G C55A A65G, ≤ 0.5.
Next, C5A A15U C24A G25A U47C G52C: ≤ 0.5; A21G U28A A42C A57G C66A: 0.6; G12A U13A A42C A70U: ≤ 0.5.
For the variant C27A A37C G44A U53G, the yeast fitness was ≤ 0.5.
Next, C11U C55G G63C G67C: ≤ 0.5; A14C A43G U59C C62A: ≤ 0.5.
For C22U A36U, the yeast fitness was 0.591.
Next, U8A C24G A43G C49U: ≤ 0.5; C4U A40G U64C: 0.952; U8C C11G G58U: ≤ 0.5.
Under C5U A20C A40C C61U G68C stands ≤ 0.5; under C62G A70C, 0.679; under U8A A21C A42U G50A, ≤ 0.5.
As for U19A C60G A69U, the yeast fitness was ≤ 0.5.
Next, C30G C33A G50A G52A C60U C61G: ≤ 0.5.
Regarding G10A A20U C27U U35C G48C C60A, the yeast fitness was ≤ 0.5.
Next, C11G A14G A37G G44A: ≤ 0.5; C33G U64A: ≤ 0.5; C29G A37U: 0.566.
Next, G56A A70C: 1.06; U16C U59A C62A G67C: ≤ 0.5.
Turning to G10A G17A C30G G67U, the yeast fitness was ≤ 0.5.
G50A A57C C66U: the yeast fitness was ≤ 0.5.
For A15C G25A, the yeast fitness came out at 1.02.
For the variant C49A C62U C66U, the yeast fitness worked out at 0.585.
Regarding C4U U54A C62U, the yeast fitness is ≤ 0.5.
Take U2C G18A C24U: the yeast fitness stood at 0.529.
As for C5U C24U G56C, the yeast fitness stood at 0.53.
Consider C5A G39C C46A C60G, for which the yeast fitness is ≤ 0.5.
Next, A20U C27G C29A A57G A65G: ≤ 0.5; U8G A43C C61U: ≤ 0.5.
As for A42C A43C C55G A57G, the yeast fitness was found to be 0.641.
Under G10C U32C stands 0.73; under U8C C29A C34G A36G A40C G41A U47A U64C, ≤ 0.5.
Under C5U A14C G41C A43C stands ≤ 0.5; under G10A A70G, 0.743.
G9C G23A A36C: the yeast fitness came out at 0.777.
Turning to G6C C11A A45C C60U, the yeast fitness was ≤ 0.5.
On to G25A A45U, for which the yeast fitness came out at 0.803.
As to U3A C24U U53A, the yeast fitness turned out to be 0.548.
With C4A C5A G41C G56A C62U A65C, the yeast fitness was ≤ 0.5.
Turning to C11A C24U C31U, the yeast fitness stood at 0.547.
As for U35G A40C, the yeast fitness was 0.682.
With U54A A57U G63C A69U, the yeast fitness is ≤ 0.5.
C5G G17A C46G: the yeast fitness is 0.538.
As for U8G A15G C24U C29G A45C C60A, the yeast fitness came out at 0.551.
As to G10A C22A, the yeast fitness was determined as 0.717.
For the variant G6U U35G A69U, the yeast fitness amounted to 1.03.
As to A15G C24G U26A, the yeast fitness came out at 0.656.
With U16A C49U G52A C60A, the yeast fitness is ≤ 0.5.
Turning to C27G G67U, the yeast fitness was 0.632.
Take U13G U35G A40G: the yeast fitness came to 0.676.
As for U19A G25C C33A A37G G44A, the yeast fitness is ≤ 0.5.
Next, A21G U35C A36U A40U C55U A57C: ≤ 0.5.
Under C5G A15C G18C C49U U64A A69U stands ≤ 0.5; under C22U C33G, 0.551; under A37G G48C C49U C60A A65U, ≤ 0.5.
Consider U8A U26C A43U C55U, for which the yeast fitness was ≤ 0.5.
Consider C46U C61A, for which the yeast fitness came out at 0.83.
As for A20U G38C C49A, the yeast fitness was ≤ 0.5.
Under G9A C31A A42C stands 0.54.
Next, C30U C46U A70G: 0.601; C27A: 0.997; G18C C30U A45U: 0.549.
As for C4A G10A G23A, the yeast fitness was ≤ 0.5.
In the case of G48A G51A A69U, the yeast fitness worked out at 0.755.
Turning to C27A G56C, the yeast fitness came to 0.627.
In the case of U3G U26A C29A C34A G38A G67C, the yeast fitness was 0.712.
On to A15U G58C A70U, for which the yeast fitness was 0.643.
C5U A42C A69C: the yeast fitness is 0.803.
For G23C C27U C29U G51A, the yeast fitness came out at 0.645.
Take C5U A37G G56C A65C: the yeast fitness was ≤ 0.5.
As to U2G G52A G56A, the yeast fitness amounted to 0.81.
Turning to G9C C27U, the yeast fitness turned out to be 0.621.
Turning to U3C C5U C24U A42C A57U, the yeast fitness was ≤ 0.5.
With U13C A57U, the yeast fitness was 0.753.
For the variant C30U A36U A70C, the yeast fitness was ≤ 0.5.
Next, C31A A42G A57U U59A: ≤ 0.5; C4A A14C G41A G48C C55A A65C: 0.556; A37U A57C: 0.578.
On to C5U G17U C29G C31G A36U A37C A69C, for which the yeast fitness was ≤ 0.5.
As to U35A G38A C61G, the yeast fitness is ≤ 0.5.
Next, G12C A15G C29U A42U U47C C62U: ≤ 0.5; C5A C22U C27G C30G: ≤ 0.5; G50A A57C: 0.611.
In the case of A43U G63A, the yeast fitness is 0.895.
Under A15G U35A stands 0.602; under C4G U8A G12A G58A, ≤ 0.5; under U2A C11A A14G C29U G68U, 0.564.
U3C C33U: the yeast fitness came to 0.803.
G17A C30G C61G: the yeast fitness was ≤ 0.5.
For the variant A14G A36U, the yeast fitness was determined as 0.658.
Next, C22U C34U C62U A70C: ≤ 0.5.
Under U7C G18A C22G C62U A70G stands ≤ 0.5; under G41C C49A A69U, 0.544; under C29G A45G, 0.609.
For the variant G38A A65U G68U, the yeast fitness is 0.665.
Turning to G9A U28C A37U U47A C61U, the yeast fitness amounted to 0.871.
With A45G C49A, the yeast fitness worked out at 0.609.
For U8C A45U U59C, the yeast fitness came out at 0.57.
Under G9C G39C G41A A43U stands ≤ 0.5; under G10C A42G, 0.57.
In the case of G23A C61A A70U, the yeast fitness was ≤ 0.5.
Turning to U8A C34A A65U, the yeast fitness was ≤ 0.5.
On to U7C A20G A40U, for which the yeast fitness was determined as 0.597.
For the variant G9A C46G C49U A69U, the yeast fitness stood at 1.11.
Under A14G C34G A43C C62U stands ≤ 0.5; under G6A G9C G44C, 0.605.
U3C G44C C46A: the yeast fitness was found to be 0.672.
Under G12C U13C A20C C24G G39C stands ≤ 0.5.
Take G18A A57G G58C: the yeast fitness came out at 0.63.
Take G18A A20U A36U A65C: the yeast fitness is 0.706.
